Tests used:
[1] = molecular target: Mitogen-activated protein kinase 10 (Rattus norvegicus) (UniProt P49187); assay: Inhibition of rat c-Jun N-terminal kinase-3 at 30 uM
How it was run: (§1)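 Kinase activity assayed with ATP at 100 µM, deliberately higher than usual assay ATP levels because the inhibitors are assumed ATP-competitive. Results are reported as percent inhibition of each kinase.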

[2] = molecular target: RAC-alpha serine/threonine-protein kinase (Homo sapiens) (UniProt P31749); assay: Inhibition of human Protein kinase B alpha at 30 uM; how it was run: as §1
[3] = molecular target: Mitogen-activated protein kinase 14 (Homo sapiens) (UniProt Q16539); assay: Inhibition of human stress-activated protein kinase-2 alpha (p38 MAP-kinase) at 30 uM; how it was run: as §1
Chain of Mitogen-activated protein kinase 14 (Homo sapiens) (Q16539 whole entry): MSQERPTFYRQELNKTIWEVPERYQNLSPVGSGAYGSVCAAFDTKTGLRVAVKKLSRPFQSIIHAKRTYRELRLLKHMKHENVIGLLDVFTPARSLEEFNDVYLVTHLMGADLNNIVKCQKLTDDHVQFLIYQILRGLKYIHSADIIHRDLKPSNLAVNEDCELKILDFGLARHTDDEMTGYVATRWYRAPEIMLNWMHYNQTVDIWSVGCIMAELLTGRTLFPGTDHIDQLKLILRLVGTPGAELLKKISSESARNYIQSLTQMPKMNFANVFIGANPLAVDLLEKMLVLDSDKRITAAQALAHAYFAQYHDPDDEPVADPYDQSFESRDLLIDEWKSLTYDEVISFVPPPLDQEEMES

[4] = molecular target: Dual specificity mitogen-activated protein kinase kinase 1 (Homo sapiens) (UniProt Q02750); assay: Inhibition of human Mitogen activated protein kinase kinase 1 (MEK1) at 30 uM; how it was run: as §1
Chain of Dual specificity mitogen-activated protein kinase kinase 1 (Homo sapiens) (Q02750 whole entry): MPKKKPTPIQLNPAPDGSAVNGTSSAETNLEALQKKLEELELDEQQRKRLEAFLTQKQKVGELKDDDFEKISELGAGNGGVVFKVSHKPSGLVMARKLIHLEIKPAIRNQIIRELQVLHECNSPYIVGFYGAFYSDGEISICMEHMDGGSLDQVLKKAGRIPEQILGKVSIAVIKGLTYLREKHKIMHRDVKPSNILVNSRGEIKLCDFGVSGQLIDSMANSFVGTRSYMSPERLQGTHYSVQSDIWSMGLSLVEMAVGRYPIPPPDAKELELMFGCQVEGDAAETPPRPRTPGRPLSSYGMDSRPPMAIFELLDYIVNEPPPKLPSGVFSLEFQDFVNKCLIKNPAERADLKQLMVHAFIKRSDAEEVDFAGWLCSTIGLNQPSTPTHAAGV

[5] = molecular target: Protein kinase C alpha type (Homo sapiens) (UniProt P17252); assay: Inhibition of human Protein kinase C alpha; design: concentration or dose not given beside the values; settings: concentration not given here
[6] = molecular target: cAMP-dependent protein kinase (PKA) (Homo sapiens) (UniProt P22694+P17612+P22612); assay: Inhibition of human cAMP-dependent protein kinase (PKA); assay type: protein assay; design: concentration or dose not given beside the values; settings: concentration not given here
[7] = molecular target: Ca2+/calmodulin-dependent protein kinase II (CaM kinase II) (Rattus norvegicus) (UniProt P11275+P08413+P15791+P11730); assay: Inhibition of rat Calcium/calmodulin-dependent protein kinase type II at 30 uM; assay type: protein assay; how it was run: as §1
[8] = molecular target: Glycogen synthase kinase-3 beta (Homo sapiens) (UniProt P49841); assay: Inhibition of human Glycogen synthase kinase-3 beta at 30 uM; how it was run: as §1
Chain of Glycogen synthase kinase-3 beta (Homo sapiens) (P49841 whole entry, looked up): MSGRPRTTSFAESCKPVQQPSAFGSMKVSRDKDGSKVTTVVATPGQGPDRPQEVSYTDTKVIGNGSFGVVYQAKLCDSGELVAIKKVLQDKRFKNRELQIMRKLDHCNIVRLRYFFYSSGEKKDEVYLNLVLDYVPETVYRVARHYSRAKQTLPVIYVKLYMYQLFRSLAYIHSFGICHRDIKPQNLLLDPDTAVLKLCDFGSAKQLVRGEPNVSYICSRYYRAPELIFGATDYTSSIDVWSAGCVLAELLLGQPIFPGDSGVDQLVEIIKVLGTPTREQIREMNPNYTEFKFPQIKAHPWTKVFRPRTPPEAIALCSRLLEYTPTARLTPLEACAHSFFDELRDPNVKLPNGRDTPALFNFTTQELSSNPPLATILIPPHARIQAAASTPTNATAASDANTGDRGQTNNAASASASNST

[9] = molecular target: Mitogen-activated protein kinase 8 (Homo sapiens) (UniProt P45983); assay: Inhibition of human c-Jun N-terminal kinase-1 alpha-1 at 30 uM; how it was run: as §1
Chain of Mitogen-activated protein kinase 8 (Homo sapiens) (P45983 whole entry): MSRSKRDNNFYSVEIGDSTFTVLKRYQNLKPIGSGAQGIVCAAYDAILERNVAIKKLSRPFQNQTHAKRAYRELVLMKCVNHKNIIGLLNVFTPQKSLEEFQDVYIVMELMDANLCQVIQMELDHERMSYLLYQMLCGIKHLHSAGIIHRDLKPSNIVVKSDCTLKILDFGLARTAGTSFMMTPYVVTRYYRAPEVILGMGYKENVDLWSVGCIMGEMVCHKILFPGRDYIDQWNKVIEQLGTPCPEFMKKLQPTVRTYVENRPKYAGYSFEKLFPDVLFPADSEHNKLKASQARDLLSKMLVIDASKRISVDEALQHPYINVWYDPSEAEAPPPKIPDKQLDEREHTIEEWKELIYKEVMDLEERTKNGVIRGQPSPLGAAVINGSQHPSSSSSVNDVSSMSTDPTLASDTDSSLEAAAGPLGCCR

[10] = molecular target: Mitogen-activated protein kinase 9 (Homo sapiens) (UniProt P45984); assay: Inhibition of human c-Jun N-terminal kinase-2 alpha-2 at 30 uM; how it was run: as §1
Chain of Mitogen-activated protein kinase 9 (Homo sapiens) (P45984 whole entry, looked up): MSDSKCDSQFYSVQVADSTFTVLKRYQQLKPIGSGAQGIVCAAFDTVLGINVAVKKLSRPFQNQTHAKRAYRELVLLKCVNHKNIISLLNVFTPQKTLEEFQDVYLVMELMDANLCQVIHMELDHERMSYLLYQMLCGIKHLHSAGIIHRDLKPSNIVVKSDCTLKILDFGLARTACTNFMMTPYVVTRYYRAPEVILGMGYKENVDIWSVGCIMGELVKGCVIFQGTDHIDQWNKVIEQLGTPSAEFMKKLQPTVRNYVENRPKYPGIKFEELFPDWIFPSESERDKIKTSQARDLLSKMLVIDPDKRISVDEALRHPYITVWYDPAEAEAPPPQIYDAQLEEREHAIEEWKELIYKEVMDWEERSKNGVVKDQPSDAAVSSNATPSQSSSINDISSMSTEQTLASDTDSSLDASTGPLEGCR

[11] = molecular target: Mitogen-activated protein kinase 1 (Homo sapiens) (UniProt P28482); assay: Inhibition of human Mitogen-activated protein kinase 2 at 30 uM; how it was run: as §1
Chain of Mitogen-activated protein kinase 1 (Homo sapiens) (P28482 whole entry): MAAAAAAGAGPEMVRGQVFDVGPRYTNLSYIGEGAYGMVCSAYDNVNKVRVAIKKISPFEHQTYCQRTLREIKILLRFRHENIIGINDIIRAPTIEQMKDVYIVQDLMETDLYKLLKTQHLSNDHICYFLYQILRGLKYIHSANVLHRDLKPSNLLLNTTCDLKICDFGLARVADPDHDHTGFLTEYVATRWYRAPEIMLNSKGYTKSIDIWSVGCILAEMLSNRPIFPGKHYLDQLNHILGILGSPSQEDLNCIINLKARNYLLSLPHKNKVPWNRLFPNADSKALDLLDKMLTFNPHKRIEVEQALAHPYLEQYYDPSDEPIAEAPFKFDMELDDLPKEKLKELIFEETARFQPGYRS

[12] = molecular target: Tyrosine-protein kinase Lck (Homo sapiens) (UniProt P06239); assay: Inhibition of human lymphocyte protein tyrosine kinase Lck at 30 uM; how it was run: as §1
Chain of Tyrosine-protein kinase Lck (Homo sapiens) (P06239 2-509 limits assumed): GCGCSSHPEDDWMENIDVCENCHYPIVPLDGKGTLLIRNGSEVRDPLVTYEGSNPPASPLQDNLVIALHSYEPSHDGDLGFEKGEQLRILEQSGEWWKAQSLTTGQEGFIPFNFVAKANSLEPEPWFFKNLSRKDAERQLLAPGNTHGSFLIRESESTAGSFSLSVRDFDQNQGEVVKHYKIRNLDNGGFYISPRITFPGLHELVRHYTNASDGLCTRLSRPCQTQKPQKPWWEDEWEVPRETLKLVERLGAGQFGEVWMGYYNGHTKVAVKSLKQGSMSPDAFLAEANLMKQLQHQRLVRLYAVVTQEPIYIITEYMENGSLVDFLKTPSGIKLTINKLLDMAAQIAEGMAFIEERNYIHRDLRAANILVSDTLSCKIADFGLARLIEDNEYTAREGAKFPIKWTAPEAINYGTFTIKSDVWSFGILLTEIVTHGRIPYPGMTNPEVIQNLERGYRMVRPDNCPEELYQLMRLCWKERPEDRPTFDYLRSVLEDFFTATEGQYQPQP

[13] = molecular target: RAF proto-oncogene serine/threonine-protein kinase (Homo sapiens) (UniProt P04049); assay: Inhibition of human RAF proto-oncogene serine/threonine-protein kinase at 30 uM; how it was run: as §1
Chain of RAF proto-oncogene serine/threonine-protein kinase (Homo sapiens) (P04049 whole entry): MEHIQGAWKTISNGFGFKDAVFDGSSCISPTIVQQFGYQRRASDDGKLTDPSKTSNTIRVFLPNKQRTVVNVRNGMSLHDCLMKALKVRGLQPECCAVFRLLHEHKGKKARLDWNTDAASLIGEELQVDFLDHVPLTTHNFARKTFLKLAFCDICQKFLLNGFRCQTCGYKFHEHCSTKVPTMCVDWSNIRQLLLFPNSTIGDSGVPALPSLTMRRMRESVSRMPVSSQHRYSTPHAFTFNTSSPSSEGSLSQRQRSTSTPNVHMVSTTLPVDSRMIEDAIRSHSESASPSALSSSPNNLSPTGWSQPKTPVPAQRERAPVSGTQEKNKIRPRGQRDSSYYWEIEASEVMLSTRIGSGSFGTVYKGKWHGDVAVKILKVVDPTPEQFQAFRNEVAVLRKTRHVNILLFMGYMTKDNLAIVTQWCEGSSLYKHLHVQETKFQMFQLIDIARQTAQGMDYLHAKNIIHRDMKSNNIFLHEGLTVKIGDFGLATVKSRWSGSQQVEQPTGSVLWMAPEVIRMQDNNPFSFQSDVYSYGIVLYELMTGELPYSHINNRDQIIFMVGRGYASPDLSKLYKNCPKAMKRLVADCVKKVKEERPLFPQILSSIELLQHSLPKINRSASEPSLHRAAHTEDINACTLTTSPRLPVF

[14] = molecular target: Rho-associated protein kinase 2 (Homo sapiens) (UniProt O75116); assay: Inhibition of human Rho-dependent protein kinase-II at 30 uM

Chain of Mitogen-activated protein kinase 10 (Rattus norvegicus) (P49187 whole entry): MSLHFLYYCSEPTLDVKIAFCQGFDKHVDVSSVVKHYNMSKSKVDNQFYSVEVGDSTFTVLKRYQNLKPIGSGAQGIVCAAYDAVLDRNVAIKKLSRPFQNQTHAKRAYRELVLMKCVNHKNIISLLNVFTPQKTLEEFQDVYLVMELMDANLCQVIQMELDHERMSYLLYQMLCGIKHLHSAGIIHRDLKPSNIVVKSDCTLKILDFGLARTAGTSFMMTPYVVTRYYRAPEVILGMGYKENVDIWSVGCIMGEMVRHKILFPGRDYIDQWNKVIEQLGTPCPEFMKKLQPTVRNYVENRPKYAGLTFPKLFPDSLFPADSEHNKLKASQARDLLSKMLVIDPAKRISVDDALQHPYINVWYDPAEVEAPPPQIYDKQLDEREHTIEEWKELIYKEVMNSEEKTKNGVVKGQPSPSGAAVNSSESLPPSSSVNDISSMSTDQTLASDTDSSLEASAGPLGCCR

| inhibition [1] [%] | inhibition [2] [%] | inhibition [3] [%] | inhibition [4] [%] | inhibition [5] [%] | inhibition [6] [%] | inhibition [7] [%] | inhibition [8] [%] | inhibition [9] [%] | inhibition [10] [%] | inhibition [11] [%] | inhibition [12] [%] | inhibition [13] [%] | inhibition [14] [%] | Structure (SMILES) |
| --- | --- | --- | --- | --- | --- | --- | --- | --- | --- | --- | --- | --- | --- | --- |
| 0 | 0 | 18 | 0 | 3 | 0 | 0 | 0 | 0 | 0 | 0 | 0 | 1 | 9 | Fc1ccc(Oc2[nH]cnc3ncnc2-3)cc1 |
| 19 | 0 | 13 | 8 | 11 | 0 | 8 | 14 | 5 | 6 | 57 | 9 | 27 | 7 | Cn1cnc2c(Nc3ccc(F)cc3)ncnc21 |
| 0 | 3 | 1 | 0 | 0 | 0 | 8 | 2 | 0 | 0 | 0 | 0 | 0 | 2 | Fc1ccc(Cc2[nH]cnc3ncnc2-3)cc1 |
| 7 | 0 | 17 | 3 | 13 | 0 | 8 | 3 | 3 | 6 | 12 | 6 | 10 | 6 | Cn1cnc2c(Sc3ccccc3)ncnc21 |
| 0 | 33 | 3 | 0 | 18 | 0 | 10 | 0 | 0 | 0 | 0 | 11 | 0 | 0 | Cn1c(C#CCCO)nc2c(Sc3ccccc3)ncnc21 |
| 8 | 0 | 12 | 0 | 7 | 0 | 4 | 0 | 0 | 0 | 0 | 1 | 8 | 0 | Cn1cnc2c(/C=C/c3ccccc3)ncnc21 |
| 14 | 15 | 16 | 9 | 14 | 7 | 8 | 11 | 9 | 11 | 9 | 21 | 12 | 8 | Cn1cnc2c(-c3ccccc3)ncnc21 |
| 12 | 31 | 23 | 5 | 17 | 0 | 5 | 26 | 2 | 8 | 1 | 17 | 24 | 0 | Cn1c(-c2ccccc2)nc2c(-c3ccc(F)cc3)ncnc21 |
| 9 | 11 | 21 | 7 | 12 | 0 | 5 | 14 | 10 | 6 | 8 | 5 | 16 | 6 | Cn1cnc2c(SCc3ccc(F)cc3)ncnc21 |
| 20 | 0 | 10 | 1 | 14 | 0 | 0 | 8 | 0 | 0 | 0 | 0 | 4 | 0 | Fc1ccc(Cn2cnc3c(Cl)ncnc32)cc1 |
| 11 | 0 | 7 | 0 | 12 | 0 | 0 | 9 | 0 | 1 | 1 | 0 | 12 | 6 | Clc1ncnc2ncn(Cc3ccccc3)c12 |
| 16 | 29 | 29 | 7 | 17 | 3 | 8 | 22 | 2 | 0 | 1 | 20 | 14 | 9 | Cn1c(-c2ccccc2)nc2c(Sc3ccc(F)cc3)ncnc21 |
| 25 | 0 | 8 | 8 | 14 | 7 | 8 | 0 | 4 | 7 | 5 | 0 | 28 | 6 | Nc1ncnc2ncn(Cc3ccc(F)cc3)c12 |
| 0 | 1 | 23 | 0 | 5 | 0 | 0 | 19 | 0 | 0 | 0 | 23 | 0 | 0 | Cn1c(Br)nc2c(Sc3ccccc3)ncnc21 |
| 0 | 1 | 64 | 4 | 0 | 0 | 0 | 0 | 0 | 0 | 0 | 16 | 0 | 5 | Fc1ccc(Sc2ncnc3c2ncn3Cc2ccccc2)cc1 |
| 9 | 0 | 8 | 7 | 16 | 0 | 9 | 5 | 0 | 0 | 0 | 22 | 16 | 0 | Nc1ncnc2c1ncn2Cc1ccc(F)cc1 |
| 7 | 14 | 36 | 4 | 18 | 11 | 8 | 0 | 1 | 8 | 3 | 16 | 10 | 5 | Cn1c(-c2ccc(S(C)(=O)=O)cc2)nc2c(Sc3ccccc3)ncnc21 |
| 0 | 0 | 56 | 41 | 23 | 0 | 6 | 11 | 0 | 0 | 4 | 56 | 22 | 36 | c1ccc(Sc2[nH]cnc3nccc2-3)cc1 |
| 12 | 6 | 29 | 0 | 4 | – | 3 | 0 | 0 | 0 | 5 | 16 | 47 | 18 | Fc1ccc(CSc2[nH]cnc3ncnc2-3)cc1 |
| 0 | 13 | 67 | 1 | 0 | 0 | 0 | 0 | 0 | 0 | 0 | 12 | 0 | 2 | Fc1ccc(Cn2cnc3c(Sc4ccccc4)ncnc32)cc1 |

Source: ChEMBL document CHEMBL1141882, “Synthesis and biological testing of purine derivatives as potential ATP-competitive kinase inhibitors” (J Med Chem, 2005)
